Test results taken from ChEMBL document CHEMBL1133558, “Structural determinants of AMPA agonist activity in analogues of 2-amino-3-(3-carboxy-5-methyl-4-isoxazolyl)propionic acid: synthesis and pharmacology” (J Med Chem, 2000).

Legend:
[1] = molecular target: T1, Glutamate receptor ionotropic, AMPA (Rattus norvegicus, UniProt P19490+P19491+P19492+P19493); experiment: Agonistic activity electrophysiologically against AMPA using rat cortical wedge preparation; type: functional
[2] = molecular target: T1, Glutamate receptor ionotropic, AMPA; experiment: Inhibition of [3H]AMPA binding to rat brain membranes.; type: cell membranes, Membrane
[3] = molecular target: Glutamate receptor ionotropic, kainate; experiment: Inhibition of [3H]-Kainic acid binding to rat brain membranes.; type: cell membranes, Membrane
Glutamate NMDA receptor [4] = experiment: Inhibition of [3H]CPP binding to rat brain membranes.; type: cell membranes, Membrane
Glutamate NMDA receptor [5] = experiment: Tested in vitro for the antagonistic activity electrophysiologically against NMDA using rat cortical wedge preparation; type: functional
Summary of the method: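 Rat cortical wedge preparation. The cortex was superfused with Mg²⁺-free Krebs buffer and the corpus callosum with Mg²⁺- and Ca²⁺-free Krebs buffer, at 25 °C. Compounds were added to the cortical superfusate, and the potential difference between the electrodes was recorded on a chart recorder.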

[6] = molecular target: Glutamate receptor ionotropic, NMDA (Rattus norvegicus); experiment: Tested in vitro for the antagonistic activity electrophysiologically against NMDA using rat cortical wedge preparation

Row | SMILES | EC50 [1] [µM] | IC50 [2] [µM] | IC50 [3] [µM] | IC50 (Glutamate NMDA receptor [4]) [µM] | IC50 (Glutamate NMDA receptor [5]) [µM] | IC50 [6] [µM]
1 | Cn1oc(C(=O)O)c(CC(N)C(=O)O)c1=O (centres undefined) | > 1000 | > 100 | > 100 | > 100 |  | 
2 | CCCCCOc1noc(C(=O)O)c1CC(N)C(=O)O (centres undefined) | 1000 | > 100 | > 100 | > 100 |  | 
3 | NC(Cc1c(OCc2ccccc2)noc1C(=O)O)C(=O)O (centres undefined) | > 1000 | > 100 | > 100 | > 100 |  | 
4 | C/C=C/COc1noc(C(=O)O)c1CC(N)C(=O)O (centres undefined) | 500 | > 100 | > 100 | > 100 |  | 
5 | CCOc1noc(-c2nc[nH]n2)c1CC(N)C(=O)O (centres undefined) | > 100 | > 100 | > 100 | > 100 |  | 
6 | CCCCOc1noc(C(=O)O)c1CC(N)C(=O)O (centres undefined) | 406 | > 100 | > 100 | > 100 |  | 
7 | NC(Cc1c(O)noc1C(=O)O)C(=O)O (centres undefined) | > 1000 | > 100 | > 100 | > 100 |  | 
8 | CCOc1noc(C(=O)O)c1C/N=c1\c(O)c(O)c1=N |  | > 100 | > 100 | 76 |  | 603
9 | CCn1oc(C(=O)O)c(CC(N)C(=O)O)c1=O (centres undefined) | > 500 | > 100 | > 100 | > 100 |  | 
10 | CCOc1noc(-c2nn[nH]n2)c1CC(N)C(=O)O (centres undefined) | 2000 | > 100 | > 100 | > 100 |  | 

Other lines, results leading:

Row | EC50 [1] [µM] | IC50 [2] [µM] | IC50 [3] [µM] | IC50 (Glutamate NMDA receptor [4]) [µM] | IC50 (Glutamate NMDA receptor [5]) [µM] | IC50 [6] [µM] | SMILES
11 | 1.2 | 0.11 | > 100 | > 100 |  |  | COc1noc(C(=O)O)c1CC(N)C(=O)O (centres undefined)
12 |  | > 100 | > 100 | > 100 | 704 |  | NC(Cc1c(C(=O)O)on(Cc2ccccc2)c1=O)C(=O)O (centres undefined)
13 | 40 | 7.2 | > 100 | > 100 |  |  | C=CCOc1noc(C(=O)O)c1CC(N)C(=O)O (centres undefined)
14 | 37 | 5.5 | > 100 | > 100 |  |  | CC(C)Oc1noc(C(=O)O)c1CC(N)C(=O)O (centres undefined)
15 | 4.8 | 1 | > 100 | > 100 |  |  | CCOc1noc(C(=O)O)c1CC(N)C(=O)O (centres undefined)
16 | 79 | 14 | > 100 | > 100 |  |  | CCCOc1noc(C(=O)O)c1CC(N)C(=O)O (centres undefined)
